Source: ChEMBL document CHEMBL1811832, “Transformation of isosteviol lactam by fungi and the suppressive effects of its transformed products on LPS-induced iNOS expression in macrophages” (2011)

System: RAW264.7
Assay: Antiinflammatory activity against mouse RAW264.7 cells assessed as inhibition of LPS-induced iNOS mRNA expression at 10 uM after 24 hrs by RT-PCR relative to control
Assay type: functional
Method in brief: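 Murine RAW 264.7 macrophages stimulated with LPS 100 ng/mL for 4 h, then treated with compound at 10 μM for 24 h with LPS still present; dexamethasone as reference. Total RNA extracted with TRIzol, oligo(dT)-primed cDNA, real-time PCR (50 cycles, dissociation-curve check). iNOS mRNA expressed as fold relative to LPS-only cells; mean ± SEM, n = 3, paired two-tailed t-test.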

`C[C@@]12CC[C@H]3[C@]4(C)CCC[C@@](C)(C(=O)O)[C@H]4C[C@H](O)[C@]3(CC(=O)N1)C2` was tested. Which “fold change (FC)” value did it give?
Its value is 0.61.

For `C[C@@]12CCC[C@@](C)(C(=O)O)[C@H]1CC[C@]13CC(=O)N[C@](C)(C1)[C@@H](O)C[C@H]32`, which “fold change (FC)” value is on record?
The value was 0.13.

`C[C@]12CC[C@H]3[C@]4(C)CCC[C@@](C)(C(=O)O)[C@H]4CC[C@@]3(C1)[C@H](Cl)C(=O)N2` was tested. Which “fold change (FC)” value did it give?
Its value is 0.85.

How did the “fold change (FC)” value turn out when `CC1=C[C@@]2(CC#N)[C@@H](O)C[C@H]3[C@@](C)(CCC[C@@]3(C)C(=O)O)[C@@H]2CC1` was run?
Its value is 0.12.

With `CC1=C[C@@]2(CC#N)CC[C@H]3[C@](C)([C@@H]2CC1)[C@@H](O)CC[C@@]3(C)C(=O)O` as the compound, how does the “fold change (FC)” value read?
The value was 0.43.

Which “fold change (FC)” value does the source give for `C=C1C[C@@]2(CC#N)CC[C@H]3[C@@](C)(CCC[C@@]3(C)C(=O)O)[C@@H]2C[C@H]1Cl` here?
The value was 0.3.

Which “fold change (FC)” value does the source give for `CCO[C@@H]1C[C@@H]2[C@@](CC#N)(C=C1C)CC[C@H]1[C@@]2(C)CCC[C@@]1(C)C(=O)O` here?
Its value is 0.21.

`CO[C@H]1C[C@@H]2[C@@](CC#N)(C=C1C)CC[C@H]1[C@@]2(C)CCC[C@@]1(C)C(=O)O` was tested. Which “fold change (FC)” value did it give?
Its value is 0.2.

How did the “fold change (FC)” value turn out when `CC1=CC[C@@H]2[C@](CC#N)(CC[C@H]3[C@@]2(C)CCC[C@@]3(C)C(=O)OCCO)C1` was run?
The value was 0.5.

How did the “fold change (FC)” value turn out when `CC1=C[C@@]2(CC#N)CC[C@H]3[C@@](C)(CCC[C@@]3(C)C(=O)O)[C@@H]2CC1` was run?
The value was 0.48.

For `CC1=CC[C@@H]2[C@](CC#N)(CC[C@H]3[C@@]2(C)CCC[C@@]3(C)C(=O)O)C1`, which “fold change (FC)” value is on record?
The value was 0.63.

With `C[C@@H]1C[C@H]2[C@@H]3CCC4=CC(=O)C=C[C@]4(C)[C@@]3(F)[C@@H](O)C[C@]2(C)[C@@]1(O)C(=O)CO` [DEXAMETHASONE] as the compound, how does the “fold change (FC)” value read?
The value was 0.16.

For `C[C@@]12CC[C@@H]3[C@@](CC[C@H]4[C@@]3(C)CCC[C@@]4(C)C(=O)O)(CC(=O)N1)C2` [ISOSTEVIOL LACTAM], which “fold change (FC)” value is on record?
Its value is 0.15.

`C[C@@]12CC[C@@H]3[C@@](CC[C@H]4[C@@]3(C)CCC[C@@]4(C)C(=O)O)(C/C1=N\O)C2` [ISOSTEVIOL OXIME] was tested. Which “fold change (FC)” value did it give?
Its value is 0.15.

How did the “fold change (FC)” value turn out when `C[C@@]12CC[C@@H]3[C@@](CC[C@H]4[C@@]3(C)CCC[C@@]4(C)C(=O)O)(CC1=O)C2` [ISOSTEVIOL] was run?
The value was 0.29.
